Laboratory results: ChEMBL document CHEMBL3232758, “Synthesis and evaluation of carbon-linked analogs of dual orexin receptor antagonist filorexant” (Bioorg Med Chem Lett, 2014)
In brackets after ≈: the same amount, converted by molar mass. Activity calls are given as the source filed them. The rule behind the calls is not given here.

Assays:
[1] = molecular target: T1, Orexin/Hypocretin receptor type 1 (Homo sapiens, UniProt O43613); assay: Antagonist activity at human OX1 receptor assessed as Ca2+ flux by FLIPR assay; format: functional
T1 sequence (O43613 whole entry): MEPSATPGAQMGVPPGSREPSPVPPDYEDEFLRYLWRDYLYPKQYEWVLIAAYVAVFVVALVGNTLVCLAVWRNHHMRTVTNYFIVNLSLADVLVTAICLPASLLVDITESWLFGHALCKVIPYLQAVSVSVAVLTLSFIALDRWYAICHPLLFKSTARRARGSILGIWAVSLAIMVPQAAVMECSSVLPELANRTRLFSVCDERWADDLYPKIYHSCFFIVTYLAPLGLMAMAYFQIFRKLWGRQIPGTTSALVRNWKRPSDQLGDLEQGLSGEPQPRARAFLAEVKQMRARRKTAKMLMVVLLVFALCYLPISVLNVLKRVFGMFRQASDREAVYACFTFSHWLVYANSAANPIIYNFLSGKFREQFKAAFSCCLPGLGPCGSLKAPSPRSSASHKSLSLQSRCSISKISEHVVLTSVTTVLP

[2] = molecular target: T1, Orexin/Hypocretin receptor type 1; assay: Binding affinity to human OX1 receptor in cell membrane by in vitro radioligand binding assay; format: cell membranes
In short: (§1)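 Radioligand binding to membranes from human cells overexpressing OX1R or OX2R; affinity expressed as Ki.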

Orexin receptor type 2 [3] = molecular target: T2, Orexin receptor type 2 (Homo sapiens, UniProt O43614); assay: Antagonist activity at human OX2 receptor assessed as Ca2+ flux by FLIPR assay; format: functional
T2 sequence (O43614 whole entry): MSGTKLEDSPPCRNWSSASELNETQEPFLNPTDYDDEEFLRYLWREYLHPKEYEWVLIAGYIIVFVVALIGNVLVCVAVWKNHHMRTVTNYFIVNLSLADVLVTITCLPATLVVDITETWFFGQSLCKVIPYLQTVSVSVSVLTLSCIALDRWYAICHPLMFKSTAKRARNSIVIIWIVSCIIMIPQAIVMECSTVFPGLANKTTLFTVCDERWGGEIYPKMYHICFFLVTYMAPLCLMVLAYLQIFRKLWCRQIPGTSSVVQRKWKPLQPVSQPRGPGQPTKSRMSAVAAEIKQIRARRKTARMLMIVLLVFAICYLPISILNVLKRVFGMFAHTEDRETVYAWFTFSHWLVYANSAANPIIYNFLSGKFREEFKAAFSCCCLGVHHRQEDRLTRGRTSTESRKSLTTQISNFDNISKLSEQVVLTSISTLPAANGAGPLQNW

Cytochrome P450 3A4 [4] = molecular target: T3, Cytochrome P450 3A4 (Homo sapiens, UniProt P08684); assay: Inhibition of CYP3A4 (unknown origin); format: ADME
T3 sequence (P08684 whole entry): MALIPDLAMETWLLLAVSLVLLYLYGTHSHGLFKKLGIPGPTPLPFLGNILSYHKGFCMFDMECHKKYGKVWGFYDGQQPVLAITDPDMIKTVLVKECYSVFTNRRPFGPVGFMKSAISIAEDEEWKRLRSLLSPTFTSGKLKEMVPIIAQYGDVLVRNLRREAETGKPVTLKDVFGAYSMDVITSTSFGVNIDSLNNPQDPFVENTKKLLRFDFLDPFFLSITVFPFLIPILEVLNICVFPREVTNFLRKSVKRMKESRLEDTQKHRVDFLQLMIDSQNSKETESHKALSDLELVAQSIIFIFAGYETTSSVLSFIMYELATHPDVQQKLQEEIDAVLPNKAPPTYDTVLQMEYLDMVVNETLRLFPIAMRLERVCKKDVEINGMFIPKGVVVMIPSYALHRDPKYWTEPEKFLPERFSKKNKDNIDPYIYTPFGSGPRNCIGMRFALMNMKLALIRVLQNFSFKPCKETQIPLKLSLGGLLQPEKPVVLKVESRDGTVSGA

Orexin receptor type 2 [5] = molecular target: T2, Orexin receptor type 2; assay: Binding affinity to human OX2 receptor in cell membrane by in vitro radioligand binding assay; format: cell membranes; in short: as §1
[6] = Lipophilicity, log D of the compound at pH 7 by HPLC analysis; format: physicochemical; conditions: buffer
In short: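 High-throughput HPLC logD at pH 7 using a reversed-phase C18 column, with phosphate-buffered saline pH 7 and acetonitrile as mobile phases. The system is calibrated with standards of published shake-flask logD, and logD is read from a linear regression of retention time against logD.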

[7] = Clearance in iv dosed dog; format: ADME, organism-based, Canis lupus familiaris; conditions: in vivo
Cytochrome P450 2D6 = Cytochrome P450 2D6 (Homo sapiens, UniProt P10635); assay: Inhibition of CYP2D6 (unknown origin); format: ADME
Cytochrome P450 2D6, sequence (P10635 whole entry): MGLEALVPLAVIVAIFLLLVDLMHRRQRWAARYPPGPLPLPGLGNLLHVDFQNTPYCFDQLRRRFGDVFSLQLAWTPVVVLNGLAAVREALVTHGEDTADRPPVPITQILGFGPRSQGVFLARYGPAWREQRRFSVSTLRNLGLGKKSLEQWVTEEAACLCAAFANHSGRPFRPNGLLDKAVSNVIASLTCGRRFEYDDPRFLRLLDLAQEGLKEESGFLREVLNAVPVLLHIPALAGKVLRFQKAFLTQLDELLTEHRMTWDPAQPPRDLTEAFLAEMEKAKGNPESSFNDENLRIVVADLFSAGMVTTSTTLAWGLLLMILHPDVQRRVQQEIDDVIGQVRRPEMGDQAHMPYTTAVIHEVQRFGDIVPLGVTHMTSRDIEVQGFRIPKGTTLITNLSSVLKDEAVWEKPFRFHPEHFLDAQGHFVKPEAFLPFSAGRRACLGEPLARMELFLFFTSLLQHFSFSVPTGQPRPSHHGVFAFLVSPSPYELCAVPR

[8] = Half life in iv dosed dog; format: ADME, organism-based, Canis lupus familiaris; conditions: in vivo
Mus musculus [9] = assay: Sleep promoting activity in OX2 receptor knockout mouse at 100 mg/kg, po administered during dark or active phase 4 hrs prior to lights on; format: functional, organism-based; design: dose 100 mg/kg
In short: (§2)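 Mice carried surgically implanted radiotelemetry transmitters recording EEG and EMG to score vigilance state; wildtype n = 5, OX2R knockout n = 6. Oral 100 mg/kg or vehicle (20% Vit. E TPGS) in a balanced cross-over, dosed in the dark (active) phase 4 h before lights on. Mean time per state was taken in 30 min intervals and compared by a linear mixed-effects repeated-measures t-test.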

Mus musculus [10] = assay: Sleep promoting activity in wild type mouse sleep EEG model assessed as duration of sleep at 100 mg/kg, po administered during dark or active phase 4 hrs prior to lights on; format: functional; in short: as §2
[11] = Plasma concentration in mouse at 100 mg/kg, po; format: ADME, organism-based; design: dose 100 mg/kg, route oral
Cytochrome P450 2C9 = Cytochrome P450 2C9 (Homo sapiens, UniProt P11712); assay: Inhibition of CYP2C9 (unknown origin); format: ADME
Cytochrome P450 2C9, sequence (P11712 whole entry): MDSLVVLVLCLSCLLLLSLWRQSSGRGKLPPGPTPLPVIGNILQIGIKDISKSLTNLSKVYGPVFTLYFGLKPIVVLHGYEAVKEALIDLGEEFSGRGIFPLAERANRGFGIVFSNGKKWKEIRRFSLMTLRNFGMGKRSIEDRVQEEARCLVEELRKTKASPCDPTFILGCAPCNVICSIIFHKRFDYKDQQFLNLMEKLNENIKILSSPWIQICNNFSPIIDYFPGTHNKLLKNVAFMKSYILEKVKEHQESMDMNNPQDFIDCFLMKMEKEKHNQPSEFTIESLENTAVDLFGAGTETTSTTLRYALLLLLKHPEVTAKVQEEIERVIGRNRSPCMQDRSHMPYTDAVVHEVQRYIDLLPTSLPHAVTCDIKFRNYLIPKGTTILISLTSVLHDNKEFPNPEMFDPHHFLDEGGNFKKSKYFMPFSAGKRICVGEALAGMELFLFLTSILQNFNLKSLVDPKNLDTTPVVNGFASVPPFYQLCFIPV

[12] = Solubility of the compound at pH 7 by HPLC analysis; format: physicochemical; conditions: buffer
Mus musculus [13] = assay: Sleep promoting activity in wild type mouse sleep EEG model assessed as reduction of active wake at 100 mg/kg, po administered during dark or active phase 4 hrs prior to lights on measured during first 30 mins after drug administration; format: functional, organism-based; design: dose 100 mg/kg; in short: as §2
Mus musculus [14] = assay: Sleep promoting activity in wild type mouse sleep EEG model assessed as increase in delta sleep at 100 mg/kg, po administered during dark or active phase 4 hrs prior to lights on measured during first 30 mins after drug administration; format: functional, organism-based; design: dose 100 mg/kg; in short: as §2
Mus musculus [15] = assay: Sleep promoting activity in wild type mouse sleep EEG model assessed as increase in REM sleep at 100 mg/kg, po administered during dark or active phase 4 hrs prior to lights on measured during first 30 mins after drug administration; format: functional, organism-based; design: dose 100 mg/kg; in short: as §2
[16] = Plasma protein binding in human; format: ADME, cell-free; conditions: read-out: PPB (converted)
[17] = Plasma protein binding in dog; format: ADME, cell-free, Canis lupus familiaris; conditions: read-out: PPB (converted)
Mus musculus [18] = assay: Sleep promoting activity in wild type mouse sleep EEG model assessed as increase in REM sleep at 100 mg/kg, po administered during dark or active phase 4 hrs prior to lights on measured for 2 hrs following drug administration; format: functional, organism-based; design: dose 100 mg/kg; in short: as §2
Mus musculus [19] = assay: Sleep promoting activity in wild type mouse sleep EEG model assessed as increase in delta sleep at 100 mg/kg, po administered during dark or active phase 4 hrs prior to lights on measured for 2 hrs following drug administration; format: functional, organism-based; design: dose 100 mg/kg; in short: as §2
CYP3A4 = CYP3A4 (Homo sapiens, UniProt P08684); assay: Time-dependent inhibition of CYP3A4 (unknown origin) assessed as IC50 shift ratio; format: ADME; conditions: read-out: Ratio IC50
CYP3A4, sequence (P08684 whole entry): as the sequence (P08684 whole entry) above

Mus musculus [20] = assay: Sleep promoting activity in wild type mouse sleep EEG model assessed as reduction of active wake at 100 mg/kg, po administered during dark or active phase 4 hrs prior to lights on measured for 2 hrs following drug administration; format: functional, organism-based; design: dose 100 mg/kg; in short: as §2
Cytochrome P450 3A4 [21] = molecular target: T3, Cytochrome P450 3A4; assay: Time-dependent inhibition of CYP3A4 (unknown origin); format: ADME; conditions: TDE = time-dependent effect
[22] = molecular target: Voltage-gated inwardly rectifying potassium channel KCNH2 (Homo sapiens, UniProt Q12809); assay: Inhibition of human ERG
Voltage-gated inwardly rectifying potassium channel KCNH2, sequence (Q12809 whole entry): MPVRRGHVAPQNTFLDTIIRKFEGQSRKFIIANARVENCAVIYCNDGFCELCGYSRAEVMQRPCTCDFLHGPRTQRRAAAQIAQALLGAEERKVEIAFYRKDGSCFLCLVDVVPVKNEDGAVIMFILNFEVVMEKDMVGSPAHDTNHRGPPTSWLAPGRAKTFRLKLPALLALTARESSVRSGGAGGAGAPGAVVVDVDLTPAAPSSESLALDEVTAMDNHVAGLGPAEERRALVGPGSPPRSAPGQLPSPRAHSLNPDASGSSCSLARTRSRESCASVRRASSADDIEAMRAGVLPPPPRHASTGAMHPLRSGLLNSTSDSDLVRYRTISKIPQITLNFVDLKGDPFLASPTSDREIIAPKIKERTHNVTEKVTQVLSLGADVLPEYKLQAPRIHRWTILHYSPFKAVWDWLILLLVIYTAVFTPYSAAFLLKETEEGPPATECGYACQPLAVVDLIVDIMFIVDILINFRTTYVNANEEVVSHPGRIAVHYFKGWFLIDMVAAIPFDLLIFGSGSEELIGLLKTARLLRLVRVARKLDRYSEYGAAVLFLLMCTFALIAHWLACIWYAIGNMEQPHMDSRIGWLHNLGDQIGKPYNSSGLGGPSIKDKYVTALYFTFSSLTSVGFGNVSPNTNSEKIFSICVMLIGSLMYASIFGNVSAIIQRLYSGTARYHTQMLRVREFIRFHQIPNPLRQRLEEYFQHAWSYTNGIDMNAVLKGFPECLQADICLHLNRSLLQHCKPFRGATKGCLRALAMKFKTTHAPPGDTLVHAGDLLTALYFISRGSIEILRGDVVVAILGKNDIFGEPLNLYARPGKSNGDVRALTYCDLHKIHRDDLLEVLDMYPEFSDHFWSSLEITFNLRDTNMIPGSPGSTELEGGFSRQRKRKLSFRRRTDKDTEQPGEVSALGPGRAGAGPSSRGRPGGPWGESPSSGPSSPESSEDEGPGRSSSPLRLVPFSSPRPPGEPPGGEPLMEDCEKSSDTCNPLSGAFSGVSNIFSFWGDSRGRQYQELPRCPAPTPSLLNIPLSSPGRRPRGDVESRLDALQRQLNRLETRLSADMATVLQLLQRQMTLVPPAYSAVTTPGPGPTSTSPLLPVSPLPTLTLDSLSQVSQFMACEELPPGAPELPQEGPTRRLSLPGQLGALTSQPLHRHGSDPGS

Cc1ccc(-n2nccn2)c(C(=O)N2C[C@H](C#Cc3cccc(CO)c3)CC[C@H]2C)c1
IC50 [1]: 6.3 nM | Ki [2]: 0.56 nM | IC50 (Orexin receptor type 2 [3]): 6.3 nM | IC50 (Cytochrome P450 3A4 [4]): 4000 nM | Ki (Orexin receptor type 2 [5]): 0.53 nM

Cc1ccc(-n2nccn2)c(C(=O)N2C[C@H](COc3ccc(F)cn3)CC[C@H]2C)c1
IC50 [1]: 16 nM | Ki [2]: 1 nM | IC50 (Orexin receptor type 2 [3]): 15 nM | Ki (Orexin receptor type 2 [5]): 0.2 nM

Cc1ccc(-n2nccn2)c(C(=O)N2C[C@H](C#Cc3cccc(CO)n3)CC[C@H]2C)c1
IC50 [1]: 59 nM | Ki [2]: 18 nM | IC50 (Orexin receptor type 2 [3]): 26 nM | Ki (Orexin receptor type 2 [5]): 5.6 nM | logD [6]: 2.1

Cc1ccc(-n2nccn2)c(C(=O)N2C[C@H](C#Cc3ccc(CO)cn3)CC[C@H]2C)c1
Ki [2]: 211 nM | Ki (Orexin receptor type 2 [5]): 130 nM

Cc1ccc(-n2nccn2)c(C(=O)N2C[C@H](C#Cc3cc(CO)ccn3)CC[C@H]2C)c1
Ki [2]: 76 nM | Ki (Orexin receptor type 2 [5]): 42 nM

Cc1ccc(-n2nccn2)c(C(=O)N2C[C@H](C#Cc3ccnc(CO)c3)CC[C@H]2C)c1
IC50 [1]: 298 nM | Ki [2]: 75 nM | IC50 (Orexin receptor type 2 [3]): 100 nM | Ki (Orexin receptor type 2 [5]): 25 nM

Cc1ccc(-n2nccn2)c(C(=O)N2C[C@H](C#Cc3cnccc3O)CC[C@H]2C)c1
IC50 [1]: 3880 nM | Ki [2]: 866 nM | IC50 (Orexin receptor type 2 [3]): 52 nM | Ki (Orexin receptor type 2 [5]): 7.5 nM

Cc1ccc(-n2nccn2)c(C(=O)N2C[C@H](C#Cc3ccncc3)CC[C@H]2C)c1
Ki [2]: 26 nM | Ki (Orexin receptor type 2 [5]): 7 nM

Cc1ccc(-n2nccn2)c(C(=O)N2C[C@H](CCc3ccc(F)cn3)CC[C@H]2C)c1
IC50 [1]: 861 nM | Ki [2]: 470 nM | IC50 (Orexin receptor type 2 [3]): 145 nM | Ki (Orexin receptor type 2 [5]): 26 nM

Cc1ccc(-n2nccn2)c(C(=O)N2C[C@H](C#Cc3cccnc3)CC[C@H]2C)c1
IC50 [1]: 83 nM | Ki [2]: 107 nM | IC50 (Orexin receptor type 2 [3]): 28 nM | Ki (Orexin receptor type 2 [5]): 41 nM

Cc1ccc(-n2nccn2)c(C(=O)N2C[C@H](C#Cc3cccnc3O)CC[C@H]2C)c1
Ki [2]: 24 nM | Ki (Orexin receptor type 2 [5]): 24 nM

Cc1ccc(-n2nccn2)c(C(=O)N2C[C@H](C#Cc3cncc(CO)c3)CC[C@H]2C)c1
Ki [2]: 108 nM | Ki (Orexin receptor type 2 [5]): 32 nM

Cc1ccc(-n2nccn2)c(C(=O)N2C[C@H](/C=C\c3ccc(F)cn3)CC[C@H]2C)c1
IC50 [1]: 706 nM | Ki [2]: 135 nM | IC50 (Orexin receptor type 2 [3]): 417 nM | Ki (Orexin receptor type 2 [5]): 28 nM

Cc1ccc(-n2nccn2)c(C(=O)N2C[C@H](C#Cc3ccc(CO)nc3)CC[C@H]2C)c1
Ki [2]: 339 nM | Ki (Orexin receptor type 2 [5]): 150 nM

Cc1ccc(-n2nccn2)c(C(=O)N2C[C@H](/C=C/c3ccc(F)cn3)CC[C@H]2C)c1
IC50 [1]: 140 nM | Ki [2]: 17 nM | IC50 (Orexin receptor type 2 [3]): 34 nM | Ki (Orexin receptor type 2 [5]): 3 nM

Cc1ccc(-n2nccn2)c(C(=O)N2C[C@H](C#Cc3ccc(F)cn3)CC[C@H]2C)c1
IC50 [1]: 31 nM | clearance [7]: 1.6 mL/min/kg | Ki [2]: 1.1 nM | INH (Cytochrome P450 2D6): > 50 µM | half-life [8]: 2 h | Activity (Mus musculus [9]): inactive | Time (Mus musculus [10]): 2 h | AUC [11]: 60 µM·h | IC50 (Orexin receptor type 2 [3]): 24 nM | INH (Cytochrome P450 2C9): 32 µM | IC50 (Cytochrome P450 3A4 [4]): > 50000 nM | solubility [12]: 124 µM (≈ 50 µg/mL) | Activity (Mus musculus [13]): Active | Activity (Mus musculus [14]): Active | Activity (Mus musculus [15]): Active | fraction unbound [16]: 0.009 | fraction unbound [17]: 0.039 | Activity (Mus musculus [18]): Active | Ki (Orexin receptor type 2 [5]): 1.1 nM | Activity (Mus musculus [19]): Active | logD [6]: 3.7 | IC50 shift (CYP3A4): > 6.4 | Activity (Mus musculus [20]): Active | inhibition (INH) (Cytochrome P450 3A4 [21]): tde | INH [22]: 23 µM

Cc1ccc(-n2nccn2)c(C(=O)N2C[C@H](C#Cc3ccccn3)CC[C@H]2C)c1
IC50 [1]: 100 nM | Ki [2]: 27 nM | IC50 (Orexin receptor type 2 [3]): 42 nM | Ki (Orexin receptor type 2 [5]): 11 nM
